Source: article PMC5074691 (Cell reports, 2016)
No end group written: not given here.

T1: MORC3 CW domain (residues 407-455), crystallised (human, UniProt Q14149 407-455)
T1 chain (looked up): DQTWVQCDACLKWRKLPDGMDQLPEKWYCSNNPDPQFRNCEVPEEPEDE


Columns and labels:
[1] = target: MORC3 CW domain (wild type, GST tag cleaved) (human); assay: other fluorescence titration
chromatin in HeLa cells = assay: Chromatin association assay; assay type: cell-based; settings: 48 h post transfection, fractionation and immunoblot
Method in brief: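 HeLa cells (DMEM, 10% FBS, pen/strep) are transfected with full-length human N-terminal 3xFLAG-MORC3, WT or CW mutants, and trypsinized at 48 h. The washed chromatin pellet is nuclease-solubilized. Fractions (1–5 µg) are immunoblotted for FLAG, β-tubulin and H3.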

[2] = tested on: nuclear bodies (NBs) in HeLa cells; assay: Confocal immunofluorescence of FLAG-tagged MORC3; assay type: cell-based; settings: 48 h post transfection, anti-FLAG
Method in brief: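 HeLa in DMEM/10% FBS/penicillin-streptomycin grown on chamber slides, transiently transfected (TurboFect) with WT or CW-mutant 3xFLAG-MORC3 (C416S, C416A, W419A). At 48 h: cold methanol fixation (−20°C, 10 min), 1% BSA block 30 min, anti-FLAG 1:200 for 1 h at 25°C, then Alexa Fluor 647 secondary 1:1000 for 1 h. DAPI mount; confocal imaging with 100X objective.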

[3] = target: T1, MORC3 CW domain (residues 407-455), …; assay: crystal structure
MORC3-CW E453A (human) = assay: ITC

| Kd [1] | Molecule | association with chromatin (chromatin in HeLa cells) | nuclear localization [2] | also measured |
| --- | --- | --- | --- | --- |
| 740 nM | histone H3K4me1 peptide |  |  |  |
| 670 nM | histone H3K4me2 peptide |  |  |  |
| 640 nM | histone H3K4me3 peptide (residues 1-12 of H3) (from UniProt P68431 2-13) |  |  |  |
|  | WT FLAG-MORC3: FLAG-tagged full length wild-type MORC3 (protein, UniProt Q14149 1-939, looked up, full-length FLAG tag) MAAQPPRGIRLSALCPKFLHTNSTSHTWPFSAVAELIDNAYDPDVNAKQIWIDKTVINDHICLTFTDNGNGMTSDKLHKMLSFGFSDKVTMNGHVPVGLYGNGFKSGSMRLGKDAIVFTKNGESMSVGLLSQTYLEVIKAEHVVVPIVAFNKHRQMINLAESKASLAAILEHSLFSTEQKLLAELDAIIGKKGTRIIIWNLRSYKNATEFDFEKDKYDIRIPEDLDEITGKKGYKKQERMDQIAPESDYSLRAYCSILYLKPRMQIILRGQKVKTQLVSKSLAYIERDVYRPKFLSKTVRITFGFNCRNKDHYGIMMYHRNRLIKAYEKVGCQLRANNMGVGVVGIIECNFLKPTHNKQDFDYTNEYRLTITALGEKLNDYWNEMKVKKNTEYPLNLPVEDIQKRPDQTWVQCDACLKWRKLPDGMDQLPEKWYCSNNPDPQFRNCEVPEEPEDEDLVHPTYEKTYKKTNKEKFRIRQPEMIPRINAELLFRPTALSTPSFSSPKESVPRRHLSEGTNSYATRLLNNHQVPPQSEPESNSLKRRLSTRSSILNAKNRRLSSQFENSVYKGDDDDEDVIILEENSTPKPAVDHDIDMKSEQSHVEQGGVQVEFVGDSEPCGQTGSTSTSSSRCDQGNTAATQTEVPSLVVKKEETVEDEIDVRNDAVILPSCVEAEAKIHETQETTDKSADDAGCQLQELRNQLLLVTEEKENYKRQCHMFTDQIKVLQQRILEMNDKYVKKETCHQSTETDAVFLLESINGKSESPDHMVSQYQQALEEIERLKKQCSALQHVKAECSQCSNNESKSEMDEMAVQLDDVFRQLDKCSIERDQYKSEVELLEMEKSQIRSQCEELKTEVEQLKSTNQQTATDVSTSSNIEESVNHMDGESLKLRSLRVNVGQLLAMIVPDLDLQQVNYDVDVVDEILGQVVEQMSEISST | purifies in the chromatin and soluble fractions | localized to NBs |  |
|  | W419A: FLAG-tagged MORC3 mutant that abrogates binding to the histone H3 tail (protein, UniProt Q14149 1-939, looked up, variant W419A, full-length FLAG tag) MAAQPPRGIRLSALCPKFLHTNSTSHTWPFSAVAELIDNAYDPDVNAKQIWIDKTVINDHICLTFTDNGNGMTSDKLHKMLSFGFSDKVTMNGHVPVGLYGNGFKSGSMRLGKDAIVFTKNGESMSVGLLSQTYLEVIKAEHVVVPIVAFNKHRQMINLAESKASLAAILEHSLFSTEQKLLAELDAIIGKKGTRIIIWNLRSYKNATEFDFEKDKYDIRIPEDLDEITGKKGYKKQERMDQIAPESDYSLRAYCSILYLKPRMQIILRGQKVKTQLVSKSLAYIERDVYRPKFLSKTVRITFGFNCRNKDHYGIMMYHRNRLIKAYEKVGCQLRANNMGVGVVGIIECNFLKPTHNKQDFDYTNEYRLTITALGEKLNDYWNEMKVKKNTEYPLNLPVEDIQKRPDQTWVQCDACLKARKLPDGMDQLPEKWYCSNNPDPQFRNCEVPEEPEDEDLVHPTYEKTYKKTNKEKFRIRQPEMIPRINAELLFRPTALSTPSFSSPKESVPRRHLSEGTNSYATRLLNNHQVPPQSEPESNSLKRRLSTRSSILNAKNRRLSSQFENSVYKGDDDDEDVIILEENSTPKPAVDHDIDMKSEQSHVEQGGVQVEFVGDSEPCGQTGSTSTSSSRCDQGNTAATQTEVPSLVVKKEETVEDEIDVRNDAVILPSCVEAEAKIHETQETTDKSADDAGCQLQELRNQLLLVTEEKENYKRQCHMFTDQIKVLQQRILEMNDKYVKKETCHQSTETDAVFLLESINGKSESPDHMVSQYQQALEEIERLKKQCSALQHVKAECSQCSNNESKSEMDEMAVQLDDVFRQLDKCSIERDQYKSEVELLEMEKSQIRSQCEELKTEVEQLKSTNQQTATDVSTSSNIEESVNHMDGESLKLRSLRVNVGQLLAMIVPDLDLQQVNYDVDVVDEILGQVVEQMSEISST | did not associate with chromatin and were found only in the soluble fractions | diffused throughout the nucleus |  |
|  | C416A: FLAG-tagged MORC3 mutant in CW domain that disrupts the CW structure (protein, UniProt Q14149 1-939, looked up, variant C416A, full-length FLAG tag) MAAQPPRGIRLSALCPKFLHTNSTSHTWPFSAVAELIDNAYDPDVNAKQIWIDKTVINDHICLTFTDNGNGMTSDKLHKMLSFGFSDKVTMNGHVPVGLYGNGFKSGSMRLGKDAIVFTKNGESMSVGLLSQTYLEVIKAEHVVVPIVAFNKHRQMINLAESKASLAAILEHSLFSTEQKLLAELDAIIGKKGTRIIIWNLRSYKNATEFDFEKDKYDIRIPEDLDEITGKKGYKKQERMDQIAPESDYSLRAYCSILYLKPRMQIILRGQKVKTQLVSKSLAYIERDVYRPKFLSKTVRITFGFNCRNKDHYGIMMYHRNRLIKAYEKVGCQLRANNMGVGVVGIIECNFLKPTHNKQDFDYTNEYRLTITALGEKLNDYWNEMKVKKNTEYPLNLPVEDIQKRPDQTWVQCDAALKWRKLPDGMDQLPEKWYCSNNPDPQFRNCEVPEEPEDEDLVHPTYEKTYKKTNKEKFRIRQPEMIPRINAELLFRPTALSTPSFSSPKESVPRRHLSEGTNSYATRLLNNHQVPPQSEPESNSLKRRLSTRSSILNAKNRRLSSQFENSVYKGDDDDEDVIILEENSTPKPAVDHDIDMKSEQSHVEQGGVQVEFVGDSEPCGQTGSTSTSSSRCDQGNTAATQTEVPSLVVKKEETVEDEIDVRNDAVILPSCVEAEAKIHETQETTDKSADDAGCQLQELRNQLLLVTEEKENYKRQCHMFTDQIKVLQQRILEMNDKYVKKETCHQSTETDAVFLLESINGKSESPDHMVSQYQQALEEIERLKKQCSALQHVKAECSQCSNNESKSEMDEMAVQLDDVFRQLDKCSIERDQYKSEVELLEMEKSQIRSQCEELKTEVEQLKSTNQQTATDVSTSSNIEESVNHMDGESLKLRSLRVNVGQLLAMIVPDLDLQQVNYDVDVVDEILGQVVEQMSEISST | did not associate with chromatin and were found only in the soluble fractions | diffused throughout the nucleus |  |
|  | C416S: FLAG-tagged MORC3 mutant in CW domain that disrupts the CW structure (protein, UniProt Q14149 1-939, looked up, variant C416S, full-length FLAG tag) MAAQPPRGIRLSALCPKFLHTNSTSHTWPFSAVAELIDNAYDPDVNAKQIWIDKTVINDHICLTFTDNGNGMTSDKLHKMLSFGFSDKVTMNGHVPVGLYGNGFKSGSMRLGKDAIVFTKNGESMSVGLLSQTYLEVIKAEHVVVPIVAFNKHRQMINLAESKASLAAILEHSLFSTEQKLLAELDAIIGKKGTRIIIWNLRSYKNATEFDFEKDKYDIRIPEDLDEITGKKGYKKQERMDQIAPESDYSLRAYCSILYLKPRMQIILRGQKVKTQLVSKSLAYIERDVYRPKFLSKTVRITFGFNCRNKDHYGIMMYHRNRLIKAYEKVGCQLRANNMGVGVVGIIECNFLKPTHNKQDFDYTNEYRLTITALGEKLNDYWNEMKVKKNTEYPLNLPVEDIQKRPDQTWVQCDASLKWRKLPDGMDQLPEKWYCSNNPDPQFRNCEVPEEPEDEDLVHPTYEKTYKKTNKEKFRIRQPEMIPRINAELLFRPTALSTPSFSSPKESVPRRHLSEGTNSYATRLLNNHQVPPQSEPESNSLKRRLSTRSSILNAKNRRLSSQFENSVYKGDDDDEDVIILEENSTPKPAVDHDIDMKSEQSHVEQGGVQVEFVGDSEPCGQTGSTSTSSSRCDQGNTAATQTEVPSLVVKKEETVEDEIDVRNDAVILPSCVEAEAKIHETQETTDKSADDAGCQLQELRNQLLLVTEEKENYKRQCHMFTDQIKVLQQRILEMNDKYVKKETCHQSTETDAVFLLESINGKSESPDHMVSQYQQALEEIERLKKQCSALQHVKAECSQCSNNESKSEMDEMAVQLDDVFRQLDKCSIERDQYKSEVELLEMEKSQIRSQCEELKTEVEQLKSTNQQTATDVSTSSNIEESVNHMDGESLKLRSLRVNVGQLLAMIVPDLDLQQVNYDVDVVDEILGQVVEQMSEISST | did not associate with chromatin and were found only in the soluble fractions |  |  |
|  | ARTK(Me3)QTARKSTG (peptide, UniProt P68431 2-13, looked up) [histone H3K4me3 peptide (residues 1-12 of H3)] |  |  | binding result [3]: binds |
|  | MORC3 His-ATPase domain (aa 1-392) (domain or fragment) MAAQPPRGIRLSALCPKFLHTNSTSHTWPFSAVAELIDNAYDPDVNAKQIWIDKTVINDHICLTFTDNGNGMTSDKLHKMLSFGFSDKVTMNGHVPVGLYGNGFKSGSMRLGKDAIVFTKNGESMSVGLLSQTYLEVIKAEHVVVPIVAFNKHRQMINLAESKASLAAILEHSLFSTEQKLLAELDAIIGKKGTRIIIWNLRSYKNATEFDFEKDKYDIRIPEDLDEITGKKGYKKQERMDQIAPESDYSLRAYCSILYLKPRMQIILRGQKVKTQLVSKSLAYIERDVYRPKFLSKTVRITFGFNCRNKDHYGIMMYHRNRLIKAYEKVGCQLRANNMGVGVVGIIECNFLKPTHNKQDFDYTNEYRLTITALGEKLNDYWNEMKVKKNTE |  |  | Kd (MORC3-CW E453A (human)): 9000 nM; stoichiometry N (MORC3-CW E453A (human)): 1 |
